Bioassay records deposited in PubChem BioAssay by The Scripps Research Institute Molecular Screening Center.
Shown are actives, neighbours in structure and some others; about 2.7% of the full set was active somewhere.
PAFAH2 FP inh: PAFAH2 (human) inhibition; Q99487; recombinant PAFAH2, FP-rhodamine activity probe, fluorescence polarization; inhibition, % at 3.39 µM; actives 0.99% (n = 340,000); AID 492956;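 active = inhibition above the mean over all tested compounds plus 3 SD, cut at about 30% in these data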;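 also: inhibitors block probe labeling of enzyme so polarization drops; 0% = enzyme with DMSO and 100% = wells lacking PAFAH2 protein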
ARFGAP1 inhibitor: rat ARFGAP1 inhibition. Q62848. Arfgap1-stimulated ARF1 GTP hydrolysis, GDP FP detection. inhibition, % at 16.5 µM. actives 0.26% (n = 360,000);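 active = inhibition above a per-plate limit, mean inhibition of low control wells plus 3 SD, cut at about 25% in these data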;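 also: 0% = DMSO wells with enzyme and 100% = wells lacking Arfgap1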
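Material: rat Arfgap1 GAP domain (His6, aa 1-136), purified enzyme. Also added: human ARF1(Δ1-17)-GTP substrate. Compound dosing: 16.5 µM single point, 1.26% DMSO. Timing: enzyme reaction 120 min at 25 °C after 20 min preincubation. Signal: GDP detection by fluorescence polarization. Read-out basis: percent inhibition of GAP-stimulated GDP formation, scaled between DMSO and no-Arfgap1 medians.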
ASAP1 GAP inh: ASAP1 ArfGAP inhibition; actives 0.19% (n = 360,000); inhibition, % at 16.5 µM; Q9ULH1; AID 624377; ASAP1-stimulated ARF1 GTP hydrolysis, GDP FP detection; in the data active = inhibition above about 25%;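 also: 0% = vehicle with enzyme and substrate and 100% = no enzyme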
PAFAH1B2 inh: inhibitors of human PAFAH1B2; recombinant PAFAH1B2, FP-rhodamine activity probe, fluorescence polarization; inhibition, % at 3.39 µM; actives 1.2% (n = 340,000);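 active = inhibition above the mean of all tested compounds plus 3 SD, cut at about 24% in these data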;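 also: 0% = enzyme with DMSO and 100% = wells lacking PAFAH1B2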
Target sequence (P68402 whole entry, looked up): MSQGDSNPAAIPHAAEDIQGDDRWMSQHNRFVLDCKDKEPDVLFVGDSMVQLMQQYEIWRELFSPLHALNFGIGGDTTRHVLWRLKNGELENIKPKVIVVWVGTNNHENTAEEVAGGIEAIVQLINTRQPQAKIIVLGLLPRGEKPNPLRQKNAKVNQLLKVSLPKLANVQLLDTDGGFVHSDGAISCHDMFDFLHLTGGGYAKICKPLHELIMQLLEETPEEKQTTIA
pPAFAH FP inh: inhibitors of human plasma PAF acetylhydrolase (pPAFAH); recombinant pPAFAH, FP-rhodamine probe fluorescence polarization; Q13093; actives 1.5% (n = 330,000); inhibition, % at 3.39 µM; AID 463082;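 active = inhibition above the mean inhibition across the screen plus 3 SD, cut at about 25% in these data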;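 also: inhibitors block binding of the rhodamine activity-based probe so polarization drops; 0% = enzyme with DMSO and 100% = wells lacking pPAFAH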
Target sequence (Q13093 whole entry, looked up): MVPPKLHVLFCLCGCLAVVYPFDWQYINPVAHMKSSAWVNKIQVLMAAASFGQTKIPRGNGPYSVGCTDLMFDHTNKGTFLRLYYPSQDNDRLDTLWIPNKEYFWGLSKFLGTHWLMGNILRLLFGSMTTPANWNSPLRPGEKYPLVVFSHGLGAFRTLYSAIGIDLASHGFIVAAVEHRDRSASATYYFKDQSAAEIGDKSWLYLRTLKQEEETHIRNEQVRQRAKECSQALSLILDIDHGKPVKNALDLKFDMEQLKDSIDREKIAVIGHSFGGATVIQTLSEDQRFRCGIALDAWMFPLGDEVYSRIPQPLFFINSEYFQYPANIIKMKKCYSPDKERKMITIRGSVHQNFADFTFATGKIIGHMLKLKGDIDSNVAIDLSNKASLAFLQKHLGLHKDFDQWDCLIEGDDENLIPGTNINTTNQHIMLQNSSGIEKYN
PAFAH1B3 FP inh: blocks human PAF acetylhydrolase 1B catalytic subunit 3; recombinant PAFAH1B3, FP-rhodamine probe, fluorescence polarization; inhibition, % at 3.39 µM; actives 0.28% (n = 340,000); AID 492972;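 active = inhibition above the screen-wide average of all tested compounds plus 3 SD, cut at about 25% in these data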;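 also: 0% = enzyme with DMSO only and 100% = wells lacking PAFAH1B3 protein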
* marks the source's active call; other numbers are inactive results; nt = no result given; ! = repeats disagree.

SMILES | PAFAH2 FP inh | ARFGAP1 inhibitor | ASAP1 GAP inh | PAFAH1B2 inh | pPAFAH FP inh | PAFAH1B3 FP inh
CCOC(=O)c1sc(NC(=O)Nc2ccc(Cl)cc2)cc1C | 2 | 17 | -7 | 8 | 26* | 20
CC(NC(=O)C=Cc1ccco1)C(=O)NC(Cc1ccccc1)C(N)=O (stereo not given) | nt | 9 | 1 | nt | nt | nt
N#Cc1c(N)nc2c(c1N)CC(=O)N2c1ccc(Cl)cc1 | 3 | nt | nt | 24* | 8 | 19
Cc1ccc(NC(=O)COC(=O)CCC2CCCC2)cc1S(=O)(=O)N1CCOCC1 | 32* | -2 | -8 | 4 | 33* | 0
COc1cc([C@@H]2Oc3cc(C4Oc5cc(O)cc(O)c5C(=O)[C@H]4O)ccc3O[C@H]2CO)ccc1O (stereo not given in full) | 11 | nt | nt | 8 | 35* | 25
CC(=O)Nc1cccc(/C(C)=N/Nc2ccc(S(=O)(=O)Nc3ccccc3C(=O)O)cc2[N+](=O)[O-])c1 | 38* | -8 | -2 | 33* | nt | 23
CCN(CC)CCCNC(=O)c1ccc2c3n(nc2c1)-c1ccc(Cl)cc1CO3 | -5 | 7 | -7 | 3 | 6 | 3
CC(=O)Nc1ccc(NC(=O)CSc2nnc(NC(=O)c3cccc(F)c3)s2)cc1 | 2 | -5 | -3 | 0 | 8 | 3
Cc1cc(C)c2c(-n3cccc3)c(C(=O)NNS(=O)(=O)c3ccc(Cl)cc3)sc2n1 | 8 | 9 | -3 | 37* | 7 | 2
C=CCO[C@H]1CN(C(=O)OC)[C@@H]2C[C@H]1Oc1ccccc12 | nt | -3 | 11 | nt | nt | nt
N#Cc1c(-c2ccccc2)nc(SCC(=O)N2c3ccccc3Sc3ccccc32)[nH]c1=O | -13 | -20 | 3 | 24* | 3 | -9
C=C(C)COc1ccc(-c2n[nH]c(C)c2-c2ccc(OC)c(OC)c2)c(O)c1 | 1 | 11 | 12 | 1 | 19 | 6
COc1ccc(NS(=O)(=O)c2cc(NC(=O)c3ccc(C)s3)ccc2N2CCOCC2)cc1 | -9 | -8 | -4 | 0 | 27* | -4
O=C(Cn1nnc(N2CCCCC2)n1)NN=Cc1ccccc1O | nt | 0 | 11 | nt | nt | nt
Nc1c(/C=C2/C=CC(=O)C(O)=C2)c(=O)nc2sc(CC(=O)N3CCCC3)nn12 | 8 | 3 | -1 | 13 | 21 | 5
CN(C(=O)c1cccnc1)c1nnc(-c2cnccn2)s1 | 3 | 12 | 5 | 2 | 5 | -3
CN(N=C(c1ccccc1)c1ccccc1)c1ccccc1 | 2 | -5 | -8 | 3 | nt | 5
Cc1ccc(C(=O)NNC(=O)C2CCN(S(=O)(=O)c3ccc(Cl)cc3)CC2)cc1 | 7 | -6 | -4 | 26* | 5 | -1
Nc1[nH]ncc1-c1ccc(F)cc1 | -2 | 6 | -2 | -1 | 30* | -8
Cc1c(C(=O)OCC2CCCO2)[nH]c2c1C(=O)CC(c1ccco1)C2 (stereo not given) | 6 | nt | nt | 3 | 25* | 2
CCCCc1c(-c2ccccc2OC)ncn1Cc1c(Cl)cccc1Cl | nt | 16 | 6 | nt | nt | nt
COc1ccc2nc3cccc(OC)c3nc2c1 | 6 | 7 | -3 | 10 | 22 | 16
CCc1sc(C(=O)Nc2ccc3c(c2)OCCO3)cc1Br | -7 | -5 | 10 | 7 | 10 | 4
Nc1nnc(SCC(=O)Nc2cccnc2Cl)s1 | 0 | 14 | 3 | 2 | -12 | 4
CCN1C(=O)N/C(=C/c2cc(C)n(Cc3ccccc3)c2C)C1=O | 2 | -3 | -6 | 82* | 7 | -8
SMILES | PAFAH2 FP inh | ARFGAP1 inhibitor | ASAP1 GAP inh | PAFAH1B2 inh | pPAFAH FP inh | PAFAH1B3 FP inh
COc1ccc2nc(-c3ccco3)c(-c3ccco3)nc2c1 | 56* | -31 | -19 | 26* | 47* | 33*
Cc1ccc(S(=O)(=O)N2CCOCC2)cc1NC(=O)COC(=O)COc1ccccc1[N+](=O)[O-] | 3 | -7 | 0 | -1 | 3 | 3
Oc1ccc2ccccc2c1/C=N/Nc1ccccc1 | 5 | 0 | 5 | 10 | 8 | 3
CCc1sc(C(=O)Nc2ccc3c(c2)OCO3)cc1C | 17 | 4 | 6 | 6 | 25* | 18
CCc1nc2ccc(C(=O)NCCc3ccco3)cc2nc1CC | -15 | nt | nt | 1 | 2 | 10
O=C(COC(=O)c1cccs1)NC12CC3CC(CC(C3)C1)C2 | 2 | 0 | 6 | -3 | 3 | 1
CCOCCSc1nc2c(c(-c3cccs3)c1C#N)CC/C2=C/c1cccs1 | 1 | 1 | -3 | 2 | 27* | 4
COCCCNC(=O)COC(=O)c1ccc(-c2nc3ccccc3s2)s1 | -1 | 18 | -5 | 5 | 28* | 7
COc1cc(-c2cc(NC(C)=O)c3ncc(-c4ccc(F)cc4)n3c2)cc(OC)c1OC | nt | 10 | 11 | nt | nt | nt
CCCN1CCCCC(NC(=O)c2ccc(-c3ccccc3)cc2)C1=O (stereo not given) | nt | 1 | 1 | nt | nt | nt
COC(=O)C1=C(C)N(Cc2ccccc2C(F)(F)F)C(=NCC2CC2)NC1c1cccc(F)c1 (stereo not given) | nt | 17 | -2 | nt | nt | nt
O=C(O)c1ccccc1NS(=O)(=O)c1ccc(N/N=C/c2cccc(O)c2O)c([N+](=O)[O-])c1 | 63* | -28 | 11 | 44* | nt | 48*
O=C(CCc1nnc(Cc2c[nH]c3ccccc23)o1)NCCC1CCCCO1 (stereo not given) | nt | 3 | 3 | nt | nt | nt
CC(C)[C@@H]1CC[C@@H](C)C[C@H]1OC[B-](F)(F)F | nt | 2 | 6 | nt | nt | nt
O=C(COC(=O)CC1CC2CCC1C2)NC(=O)NCc1ccco1 (stereo not given) | 5 | -1 | -5 | 25* | 7 | 0
CCc1c(-c2ccccc2Br)ncn1CCc1ccccc1OC | nt | -13 | -8 | nt | nt | nt
COc1ccc2c(c1)CC/C(=C\Nc1ccc3c(c1)OCO3)C2=O | 8 | 6 | 0 | 4 | 25* | 5
O=C(NC1CCCCC1)C(c1ccco1)N(C(=O)c1csnn1)c1cccc(Cl)c1 (stereo not given) | 13 | -1 | -9 | 0 | -6 | 7
CCc1ccc(C2CC(c3ccc(C)cc3)Nc3nc(N)nn32)cc1 (stereo not given) | 3 | 4 | -6 | 25* | -7 | 1
Cc1ccc(SCc2[nH]nc3c2C(c2ccc(C)o2)C(C#N)=C(N)O3)cc1 (stereo not given) | 13 | -14 | -5 | 21 | 0 | 3
CCOC(=O)Nc1cc(=O)c([N+](=O)[O-])c(N)[nH]1 | nt | 1 | 1 | nt | nt | nt
O=C(Oc1oc(-c2ccco2)nc1C=Nc1ccc(Cl)cc1)c1ccco1 | 48* | 3 | -10 | 9 | 26* | 11
Cc1c(NC(=O)COc2c(F)c(F)c(F)c(F)c2F)c(=O)n(-c2ccccc2)n1C | 0 | 27* | -7 | 4 | 2 | 1
O=C(Cc1ccc(Br)cc1)NCCc1ccc(F)cc1 | 0 | 10 | -10 | 26* | -4 | -1
O=C(/C=C(\Nc1ccc(Br)c(F)c1)c1ccccc1)c1ccccc1 | nt | -13 | 5 | nt | nt | nt
Cc1ccc(S(=O)(=O)N2CCN(C(=O)COc3ccc(-c4nnco4)cc3)CC2)cc1 | 1 | 1 | -11 | 7 | 6 | -4
